The text below walks through data of ChEMBL document CHEMBL3272240, “[1-deaminopenicillamine,4-valine]-8-D-arginine-vasopressin, a highly potent inhibitor of the vasopressor response to arginine-vasopressin” (J Med Chem, 1977).

Calls of active or inactive are those of the source. The rule behind the calls is not given here. Starred links: 1 amine or outer side, 2 acyl side, 3 side chain; linkers in the order of their positions; H or OH if unused. Positions of bridges follow the written chain, without caps; N, C: chain ends. Non-standard residues stand in square brackets, D forms with d. Residues, ends and D or L forms follow the SMILES beside them. X2 = CCC(CC)(CC(=O)[*:1])S[*:2]; X1 = CC(C)(CC(=O)[*:1])S[*:2]; Mpa = O=C(O)CCS

For assay [1], the system named is Rattus norvegicus. Nature of the assay: Ratio of dPVDAVP to compound for antidiuretic activity in sc dosed Brattleboro rat hereditary hypothalamic diabetes insipidus model.
In assay [2] the test system is Rattus norvegicus. Nature of the assay: Antidiuretic activity in sc dosed Brattleboro rat hereditary hypothalamic diabetes insipidus model measured over 6 hrs. The class given is functional, Urine. In a few lines:
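Brattleboro rats with hereditary hypothalamic diabetes insipidus received a single sc injection of 100 ng/kg. Inhibition of diuresis was followed over time to record its duration.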

Assay [3] can be described thus: Oxytocic activity in Sherman albino rat uterus assessed as contraction. The class given is functional.
Assay [4] in a line: Antioxytocic activity in Sherman albino rat uterus assessed as inhibition of oxytocin-induced contraction. The assay is classed as functional, tissue-based. In a few lines:
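Isolated rat uterus in magnesium-free van Dyke-Hastings solution. The antagonist was added to the bath immediately before injection of agonist (USP Posterior Pituitary Reference Standard). pA2 was calculated per Schild as the −log molar antagonist concentration reducing the response to 2X units of agonist to that of X units. A pA2 was computed per assay group and reported as mean ± SE.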

The species entered for assay [5] is Rattus norvegicus. The experiment in a line: Antivasopressor activity in phenoxybenzamine-treated rat assessed as inhibition of norepinephrine-induced vasopressor response. The assay is classed as functional, organism-based.
For assay [6], the system named is Rattus norvegicus. The experiment in a line: Antivasopressor activity in phenoxybenzamine-treated rat assessed as inhibition of arginine-vasopressin-induced vasopressor response at 10 ug/kg, iv measured for >= 2.5 hrs. The assay is classed as functional, organism-based. In a few lines: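 Rats received a single iv injection of 10 μg/kg antagonist. Vasopressor responses to AVP challenges of 10-40 mU/kg (about 25-100 ng/kg) were then followed. The duration of inhibition was recorded as an average period.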

For assay [7], the species on record is Rattus norvegicus. The experiment in a line: Antivasopressor activity in phenoxybenzamine-treated rat assessed as inhibition of angiotensin 2-induced vasopressor response. The class given is functional, organism-based.
The test system of assay [8] is Rattus norvegicus. Nature of the assay: Antidiuretic antagonist activity in sc dosed Brattleboro rat hereditary hypothalamic diabetes insipidus model. The class given is functional, organism-based. To be noted: Urine.
In assay [9] the test system is Rattus norvegicus. The experiment in a line: Antidiuretic activity in sc dosed Brattleboro rat hereditary hypothalamic diabetes insipidus model. The note with it: Urine. The assay is classed as functional, organism-based.
The subject of assay [10] is Rattus norvegicus. The experiment in a line: Antidiuretic activity in Brattleboro rat hereditary hypothalamic diabetes insipidus model at 100 ug/kg, sc measured over 1.7 hrs. The assay is classed as functional, organism-based. The note with it: Urine. In a few lines:
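Single subcutaneous injection into Brattleboro rats with hereditary hypothalamic diabetes insipidus. The value recorded is the duration, in hours, for which diuresis was inhibited (antidiuresis) after dosing.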

The test system of assay [11] is Rattus norvegicus. Nature of the assay: Antivasopressor activity in iv dosed phenoxybenzamine-treated rat assessed as inhibition of lysine-vasopressin-induced vasopressor response. The class given is functional, organism-based. To be noted: read-out: pA2 (converted). In a few lines: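 Urethane-anesthetized, phenoxybenzamine-treated rats as in the standard rat vasopressor assay. The antagonist was given iv immediately before iv injection of agonist standard, with LVP as agonist. pA2 is the −log molar antagonist concentration halving the effect of a doubled agonist dose. Peptide was assumed uniformly distributed in blood volume. pA2 was computed per assay group and reported as mean ± SE.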

For the compound `CC(C)[C@@H]1NC(=O)[C@H](Cc2ccccc2)NC(=O)[C@H](Cc2ccc(O)cc2)NC(=O)CCSSC[C@@H](C(=O)N2CCC[C@H]2C(=O)N[C@H](CCCNC(=N)N)C(=O)NCC(N)=O)NC(=O)[C@H](CC(N)=O)NC1=O` ([Mpa]YFVNCP[dR]G-NH2; disulfide 1-6), the Ratio in the assay on Rattus norvegicus [1] worked out at 10. Further, the Activity in the assay with Rattus norvegicus [2] was found to be 1230 U/mg; in [3], 8 U/mg.

Turning to `CC(C)[C@@H]1NC(=O)[C@H](Cc2ccccc2)NC(=O)[C@H](Cc2ccc(O)cc2)NC(=O)CC(C)(C)SSC[C@@H](C(=O)N2CCC[C@H]2C(=O)N[C@H](CCCNC(=N)N)C(=O)NCC(N)=O)NC(=O)[C@H](CC(N)=O)NC1=O` (YFVNCP[dR]G-NH2; linker N-5 via X1), the pA2 in assay [4] was determined as 7.23. For the same compound, the inhibition result in the assay filed under Rattus norvegicus [5] and in the assay filed under Rattus norvegicus [7] was “inactive” throughout. Further, in the assay on Rattus norvegicus [6], the inhibition entry was “Active”. In the assay with Rattus norvegicus [2], the Activity is 123 U/mg. In the assay on Rattus norvegicus [8], the outcome was inactive. Further, the outcome with Rattus norvegicus [9] was Active.

In the case of `N=C(N)NCCC[C@H](NC(=O)[C@@H]1CCCN1C(=O)[C@@H]1CSSC[C@H](N)C(=O)N[C@@H](Cc2ccc(O)cc2)C(=O)N[C@@H](Cc2ccccc2)C(=O)N[C@@H](CCC(N)=O)C(=O)N[C@@H](CC(N)=O)C(=O)N1)C(=O)NCC(N)=O`, the result in the assay on Rattus norvegicus [10] was Active.

`CCC1(CC)CC(=O)N[C@@H](Cc2ccc(O)cc2)C(=O)N[C@@H](Cc2ccccc2)C(=O)N[C@@H](CCC(N)=O)C(=O)N[C@@H](CC(N)=O)C(=O)N[C@H](C(=O)N2CCC[C@H]2C(=O)N[C@@H](CCCCN)C(=O)NCC(N)=O)CSS1` (YFQNCPKG-NH2; linker N-5 via X2): in assay [4], the pA2 was 6.84. Also, the Kb with Rattus norvegicus [11] is 70.8 nM.
